This is an account of results in ChEMBL document CHEMBL1138746, “Indolebutylamines as selective 5-HT(1A) agonists” (J Med Chem, 2004).

Test [1] has as its target 5-hydroxytryptamine receptor 1A (Homo sapiens) (UniProt P08908). The test is described as follows: Effective dose against 5-HT1a receptor.
Another test concerns the target D(2) dopamine receptor (Rattus norvegicus, UniProt P61169). The test is described as follows: Displacement of [3H]spiperone from dopamine D2 receptor of rat striatal membranes. It counts as cell membranes, Membrane. The essentials: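 Rat striatal membranes (0.3–1.0 mg protein/mL) were incubated with 0.1 nM [3H]spiperone in Tris-HCl buffer (pH 7.1) containing 120 mmol/L NaCl, 5 mmol/L KCl, 1 mmol/L CaCl2, 1 mmol/L MgCl2 and 0.1% ascorbic acid, at 37 °C for 15 min. Bound ligand was separated by filtration with three ice-cold washes. Nonspecific binding was defined with 1 mmol/L (+)-butaclamol. IC50 (50% inhibition of binding) came from 5–10 concentrations, each in triplicate.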

Test [2] concerns the target T1, Adrenergic receptor alpha-2 (Homo sapiens, UniProt P08913+P18825+P18089).
T1 sequence (P08913 whole entry): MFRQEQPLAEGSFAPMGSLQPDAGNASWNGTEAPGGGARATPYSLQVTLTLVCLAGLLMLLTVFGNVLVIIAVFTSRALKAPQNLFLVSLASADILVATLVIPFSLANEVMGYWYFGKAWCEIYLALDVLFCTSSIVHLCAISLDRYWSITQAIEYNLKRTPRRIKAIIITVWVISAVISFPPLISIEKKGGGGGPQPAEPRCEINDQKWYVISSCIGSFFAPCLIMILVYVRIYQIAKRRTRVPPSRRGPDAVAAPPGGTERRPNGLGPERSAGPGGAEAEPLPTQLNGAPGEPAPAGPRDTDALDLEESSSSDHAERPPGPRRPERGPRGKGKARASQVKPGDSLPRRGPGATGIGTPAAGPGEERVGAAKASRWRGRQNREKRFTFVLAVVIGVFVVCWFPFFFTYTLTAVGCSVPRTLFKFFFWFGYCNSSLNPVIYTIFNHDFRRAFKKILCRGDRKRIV
T1 sequence (P18825 whole entry): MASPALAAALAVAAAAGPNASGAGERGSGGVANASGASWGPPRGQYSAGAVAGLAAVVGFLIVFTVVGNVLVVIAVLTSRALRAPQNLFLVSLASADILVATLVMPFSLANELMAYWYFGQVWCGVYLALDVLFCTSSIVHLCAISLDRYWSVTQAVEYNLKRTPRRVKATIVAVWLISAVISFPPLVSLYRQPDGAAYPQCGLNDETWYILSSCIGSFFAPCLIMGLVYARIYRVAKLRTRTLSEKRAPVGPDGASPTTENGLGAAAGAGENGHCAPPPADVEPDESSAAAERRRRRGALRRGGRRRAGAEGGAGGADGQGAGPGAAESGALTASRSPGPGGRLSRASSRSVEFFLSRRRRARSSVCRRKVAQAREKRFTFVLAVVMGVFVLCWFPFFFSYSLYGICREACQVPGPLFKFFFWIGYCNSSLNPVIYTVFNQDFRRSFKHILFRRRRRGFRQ
T1 sequence (P18089 whole entry): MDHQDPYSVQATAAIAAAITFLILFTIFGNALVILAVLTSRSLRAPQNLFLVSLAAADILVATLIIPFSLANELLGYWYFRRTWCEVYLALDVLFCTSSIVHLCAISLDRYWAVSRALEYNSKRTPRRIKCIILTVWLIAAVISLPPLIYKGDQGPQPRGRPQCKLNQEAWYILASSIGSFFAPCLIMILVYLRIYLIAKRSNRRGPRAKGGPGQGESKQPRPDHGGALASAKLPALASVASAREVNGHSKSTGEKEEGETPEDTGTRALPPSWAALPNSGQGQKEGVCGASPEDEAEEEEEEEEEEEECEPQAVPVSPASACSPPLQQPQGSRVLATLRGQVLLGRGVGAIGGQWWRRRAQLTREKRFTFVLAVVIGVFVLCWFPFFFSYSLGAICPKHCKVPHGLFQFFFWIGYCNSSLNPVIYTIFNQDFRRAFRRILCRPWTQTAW
Nature of the test: Inhibition of Alpha-2 adrenergic receptor. It is filed as protein assay.

A short description of test [3]: Inhibition of Histamine H1 receptor.
A short description of test [4]: Inhibition of 5-hydroxytryptamine 2A receptor.
Test [5] deals with T2, 5-hydroxytryptamine receptor 1A (Rattus norvegicus, UniProt P19327).
T2 sequence (P19327 whole entry): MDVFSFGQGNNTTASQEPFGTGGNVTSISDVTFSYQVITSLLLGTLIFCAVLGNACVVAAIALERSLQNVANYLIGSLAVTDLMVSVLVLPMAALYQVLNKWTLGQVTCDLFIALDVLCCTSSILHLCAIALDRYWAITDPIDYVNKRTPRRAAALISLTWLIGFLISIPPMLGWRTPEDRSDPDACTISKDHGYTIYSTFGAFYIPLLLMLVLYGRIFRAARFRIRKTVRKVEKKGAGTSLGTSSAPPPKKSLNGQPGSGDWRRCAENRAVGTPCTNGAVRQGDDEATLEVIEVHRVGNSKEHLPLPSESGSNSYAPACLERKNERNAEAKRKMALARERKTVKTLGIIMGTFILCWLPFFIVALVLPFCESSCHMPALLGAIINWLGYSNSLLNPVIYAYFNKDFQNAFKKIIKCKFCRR
Nature of the test: Inhibition of 8-OH DPAT bindign to rat hydroxytryptamine 1A receptor in hippocampal membranes.

Test [6] concerns the target T3, Adrenergic receptor alpha-1 (Homo sapiens, UniProt P35348+P25100+P35368).
T3 sequence (P35348 whole entry): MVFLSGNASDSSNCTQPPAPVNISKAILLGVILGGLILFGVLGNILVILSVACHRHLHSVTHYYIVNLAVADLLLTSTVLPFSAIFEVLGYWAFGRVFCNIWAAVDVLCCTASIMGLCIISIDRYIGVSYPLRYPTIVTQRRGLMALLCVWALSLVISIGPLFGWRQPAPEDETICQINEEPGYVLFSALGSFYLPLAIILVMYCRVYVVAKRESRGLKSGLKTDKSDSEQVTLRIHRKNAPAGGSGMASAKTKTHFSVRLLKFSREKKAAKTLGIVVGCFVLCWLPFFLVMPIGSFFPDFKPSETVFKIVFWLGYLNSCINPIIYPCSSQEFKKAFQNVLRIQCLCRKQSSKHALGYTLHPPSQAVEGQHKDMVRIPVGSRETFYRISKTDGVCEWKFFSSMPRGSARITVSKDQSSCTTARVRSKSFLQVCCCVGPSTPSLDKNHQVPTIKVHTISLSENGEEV
T3 sequence (P25100 whole entry): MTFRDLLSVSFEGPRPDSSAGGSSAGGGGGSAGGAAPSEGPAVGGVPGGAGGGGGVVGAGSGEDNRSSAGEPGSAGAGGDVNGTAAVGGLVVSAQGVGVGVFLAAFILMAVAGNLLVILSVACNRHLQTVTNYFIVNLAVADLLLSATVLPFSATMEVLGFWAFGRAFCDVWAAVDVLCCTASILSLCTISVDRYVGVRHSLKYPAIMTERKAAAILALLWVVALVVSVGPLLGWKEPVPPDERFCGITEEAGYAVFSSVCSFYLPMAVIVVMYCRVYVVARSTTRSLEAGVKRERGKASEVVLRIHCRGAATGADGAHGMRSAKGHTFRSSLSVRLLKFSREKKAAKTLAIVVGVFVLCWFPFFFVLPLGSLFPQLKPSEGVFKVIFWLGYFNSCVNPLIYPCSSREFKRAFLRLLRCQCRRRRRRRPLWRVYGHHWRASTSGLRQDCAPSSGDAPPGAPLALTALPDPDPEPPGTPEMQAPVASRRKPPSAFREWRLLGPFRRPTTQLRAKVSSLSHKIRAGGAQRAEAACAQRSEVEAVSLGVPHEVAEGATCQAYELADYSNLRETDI
T3 sequence (P35368 whole entry): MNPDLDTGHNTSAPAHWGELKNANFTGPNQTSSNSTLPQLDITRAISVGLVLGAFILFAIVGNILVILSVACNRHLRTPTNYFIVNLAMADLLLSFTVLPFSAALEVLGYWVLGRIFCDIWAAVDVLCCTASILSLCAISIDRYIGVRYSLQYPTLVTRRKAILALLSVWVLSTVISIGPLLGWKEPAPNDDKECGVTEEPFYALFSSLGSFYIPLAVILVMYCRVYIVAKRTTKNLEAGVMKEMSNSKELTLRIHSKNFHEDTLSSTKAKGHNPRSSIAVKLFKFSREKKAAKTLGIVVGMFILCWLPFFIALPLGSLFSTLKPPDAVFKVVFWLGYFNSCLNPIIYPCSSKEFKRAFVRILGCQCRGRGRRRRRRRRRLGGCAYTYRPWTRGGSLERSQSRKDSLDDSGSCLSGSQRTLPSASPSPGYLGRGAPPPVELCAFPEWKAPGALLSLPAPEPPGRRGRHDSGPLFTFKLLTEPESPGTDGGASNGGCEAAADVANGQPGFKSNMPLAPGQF
Nature of the test: Inhibition of Alpha-1 adrenergic receptor. It is filed as protein assay.

Test [7] can be described thus: Inhibition of 5-hydroxytryptamine 1D receptor.
The nature of test [8]: Inhibition of hydroxytryptamine 2C receptor.
In test [9] the target is 5-hydroxytryptamine receptor 1A (Homo sapiens) (UniProt P08908). Nature of the test: Effective dose against 5-hydroxytryptamine 1A receptor.
A short description of test [10]: Inhibition of 5-hydroxytryptamine 2C receptor.

Structures are written as SMILES. pIC50: −log10 of the molar value. Where only a bound is given, the exact number is not on record here.

Sequence of D(2) dopamine receptor (P61169 whole entry): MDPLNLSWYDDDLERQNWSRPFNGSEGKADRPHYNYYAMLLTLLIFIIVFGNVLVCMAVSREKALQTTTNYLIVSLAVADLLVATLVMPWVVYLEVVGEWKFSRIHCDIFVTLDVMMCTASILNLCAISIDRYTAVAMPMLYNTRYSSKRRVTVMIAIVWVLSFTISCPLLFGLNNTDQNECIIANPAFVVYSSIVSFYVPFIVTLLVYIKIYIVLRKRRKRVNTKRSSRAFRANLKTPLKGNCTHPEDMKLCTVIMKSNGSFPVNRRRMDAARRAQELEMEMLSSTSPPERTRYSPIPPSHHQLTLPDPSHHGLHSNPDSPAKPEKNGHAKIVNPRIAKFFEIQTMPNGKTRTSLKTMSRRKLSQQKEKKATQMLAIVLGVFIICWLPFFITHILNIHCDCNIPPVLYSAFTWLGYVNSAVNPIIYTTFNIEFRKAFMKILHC
Sequence of 5-hydroxytryptamine receptor 1A (Homo sapiens) (P08908 whole entry, looked up): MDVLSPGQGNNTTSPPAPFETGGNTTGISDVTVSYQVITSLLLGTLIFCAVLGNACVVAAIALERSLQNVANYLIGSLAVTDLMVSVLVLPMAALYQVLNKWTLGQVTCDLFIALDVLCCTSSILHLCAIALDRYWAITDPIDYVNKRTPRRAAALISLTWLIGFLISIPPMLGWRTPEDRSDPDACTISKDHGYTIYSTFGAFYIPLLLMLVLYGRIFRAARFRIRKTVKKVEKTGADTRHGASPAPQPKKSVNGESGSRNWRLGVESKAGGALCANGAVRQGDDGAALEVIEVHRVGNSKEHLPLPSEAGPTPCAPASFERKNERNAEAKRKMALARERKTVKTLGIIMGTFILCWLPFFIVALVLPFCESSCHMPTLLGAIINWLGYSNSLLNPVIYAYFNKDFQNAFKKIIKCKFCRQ

One may read the pIC50 as −log10 of the IC50, conventionally taken in molar units. High values mean a low IC50, low ones a high IC50. `NC(=O)c1ccc(N2CCN(CCCCc3c[nH]c4ccc(C(N)=O)cc34)CC2)cc1` showed an ED50 in [1] of 4.7 nM. Besides, the negative-log IC50 (pIC50) on D(2) dopamine receptor was < 6.07.
What is called IC50 is the concentration needed to halve the response being measured. A higher IC50 goes with lower potency. On to `COc1ccc(N2CCN(CCCCc3c[nH]c4ccc(C(N)=O)cc34)CC2)cc1`, for which the values for the IC50 in [2] and in [6] were 2000 nM and 700 nM, respectively. The negative logarithm of the IC50 (pIC50) in test [3] was 6.00; in [4] it was 6.66; in test [5], 10.05; at D(2) dopamine receptor, 6.85.
In the case of `COc1ccc(N2CCN(CCCCc3c[nH]c4ccc(OC)cc34)CC2)cc1`, the IC50 in test [2] amounted to 7000 nM; in [6] it was 1000 nM. Further, the negative logarithm of the IC50 (pIC50) in test [3] is 7.39; in test [7], < 5.00; in test [8], 5.40; in test [4], 6.12; on D(2) dopamine receptor, 6.38.
In turn, `NC(=O)c1ccc2[nH]cc(CCCCN3CCN(c4ccc5c(c4)CCCO5)CC3)c2c1` registered an ED50 in test [9] of 0.07 nM. Further, the pIC50 was 9.30 in test [5] and 7.00 on D(2) dopamine receptor.
In the case of `NC(=O)c1ccc2[nH]cc(CCCCN3CCN(c4ccc5c(c4)OCO5)CC3)c2c1`, the IC50 in test [2] is given as 900 nM; in [6], 100 nM. Besides, the pIC50 is 7.72 in test [3]; 6.10 in test [10]; 6.40 in test [7]; 6.62 in test [4]; 9.40 in test [5]; 7.66 on D(2) dopamine receptor.
